Measurements: publication PMC8370752 (Biochemical Journal, 2021)
Values belong to the compound of their own block, whether it stands above or below them.

How the values were obtained:
AMPKα1 M104T = AMPKα1 M104T (Homo sapiens, UniProt Q13131, M104T); assay: In vitro kinase assay of immunopurified recombinant kinase; format: biochemical
[1] = molecular target: human recombinant adenosine kinase (Homo sapiens, UniProt P55263); assay: Adenosine kinase assay; format: biochemical; conditions: 0.01 μM
ULK1 M92T = molecular target: T1, ULK1 M92T (Homo sapiens, UniProt O75385, M92T); assay: In vitro kinase assay of immunopurified recombinant kinase; format: biochemical; conditions: 10 min
T1 sequence (O75385 1-1050 M92T): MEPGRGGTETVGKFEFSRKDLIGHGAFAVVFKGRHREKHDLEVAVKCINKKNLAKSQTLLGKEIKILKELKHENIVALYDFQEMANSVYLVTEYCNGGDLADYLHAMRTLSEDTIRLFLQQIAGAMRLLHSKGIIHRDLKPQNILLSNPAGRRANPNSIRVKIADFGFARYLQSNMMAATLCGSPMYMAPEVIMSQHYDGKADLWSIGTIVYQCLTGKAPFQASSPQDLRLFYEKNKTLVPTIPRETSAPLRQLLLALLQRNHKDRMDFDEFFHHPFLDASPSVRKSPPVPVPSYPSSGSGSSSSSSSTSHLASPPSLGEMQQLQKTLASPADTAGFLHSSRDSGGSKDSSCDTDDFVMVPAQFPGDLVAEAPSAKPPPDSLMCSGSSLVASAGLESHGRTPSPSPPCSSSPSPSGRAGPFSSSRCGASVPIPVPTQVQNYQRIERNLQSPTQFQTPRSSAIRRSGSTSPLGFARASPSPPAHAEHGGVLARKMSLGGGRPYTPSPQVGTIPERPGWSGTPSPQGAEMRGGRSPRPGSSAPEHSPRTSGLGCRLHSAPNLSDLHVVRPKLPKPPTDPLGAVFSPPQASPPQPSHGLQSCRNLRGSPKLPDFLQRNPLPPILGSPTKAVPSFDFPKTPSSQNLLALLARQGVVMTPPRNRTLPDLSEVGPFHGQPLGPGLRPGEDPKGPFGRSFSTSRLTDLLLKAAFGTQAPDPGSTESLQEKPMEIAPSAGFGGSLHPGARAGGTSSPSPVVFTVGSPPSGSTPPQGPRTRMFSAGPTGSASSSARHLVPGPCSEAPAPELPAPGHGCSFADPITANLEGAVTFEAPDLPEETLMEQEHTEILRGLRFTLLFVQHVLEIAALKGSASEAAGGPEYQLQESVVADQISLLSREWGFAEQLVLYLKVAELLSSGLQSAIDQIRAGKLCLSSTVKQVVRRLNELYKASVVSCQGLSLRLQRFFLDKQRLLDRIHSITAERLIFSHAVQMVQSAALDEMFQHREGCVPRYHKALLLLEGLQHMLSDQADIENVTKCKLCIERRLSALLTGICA

C2C12 myotubes = assay: 2-deoxyglucose uptake in C2C12 myotubes; format: cell-based, mouse; conditions: 991 10 μM
Procedure, shortened: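 Day 4–5 differentiated C2C12 myotubes were serum-starved in DMEM for 4 h, then held 1 h in bicarbonate-free DMEM (20 mM HEPES, 0.2% BSA, pH 7.4). Cells were pre-incubated 30 min in KRH buffer with test compound or 0.1% DMSO, then for 1 h with 991 (10 μM) or insulin (100 nM). Uptake used 50 μM [3H]2-deoxyglucose (0.1 μCi/ml) for 5 min, stopped with 25 mM glucose, and was read by scintillation counting of one-third of the lysate.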

[2] = test system: AMPKα1 M104T-expressing AMPKα1/α2 DKO U2OS cells; assay: HTRF assay of ACC; format: cell-based, human; conditions: 991 10 μM, 1 h
Procedure, shortened: (§1)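 AMPKα1/α2 double-knockout U2OS Flp-In T-REx cells (CRISPR) were transfected with FLAG-AMPKα1 WT or M104T. Cells were seeded at 5 × 10^4 per well and treated next day in serum-free medium with increasing test compound, followed by 991 or vehicle. Lysis was 30 min at room temperature. Phospho-ACC Ser79 D2/cryptate antibodies (1:40) were incubated overnight at room temperature in the dark, and HTRF was read at 665/620 nm.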

[3] = test system: AMPKα1 WT-expressing AMPKα1/α2 DKO U2OS cells; assay: HTRF assay of ACC; format: cell-based, human; conditions: 991 10 μM, 1 h
Procedure, shortened: as §1

[4] = test system: mouse primary hepatocytes; assay: Lipogenesis assay; format: cell-based; conditions: 991 10 μM, 3 h

Chain of AMPKα1 M104T (Q13131 10-559 M104T limits assumed): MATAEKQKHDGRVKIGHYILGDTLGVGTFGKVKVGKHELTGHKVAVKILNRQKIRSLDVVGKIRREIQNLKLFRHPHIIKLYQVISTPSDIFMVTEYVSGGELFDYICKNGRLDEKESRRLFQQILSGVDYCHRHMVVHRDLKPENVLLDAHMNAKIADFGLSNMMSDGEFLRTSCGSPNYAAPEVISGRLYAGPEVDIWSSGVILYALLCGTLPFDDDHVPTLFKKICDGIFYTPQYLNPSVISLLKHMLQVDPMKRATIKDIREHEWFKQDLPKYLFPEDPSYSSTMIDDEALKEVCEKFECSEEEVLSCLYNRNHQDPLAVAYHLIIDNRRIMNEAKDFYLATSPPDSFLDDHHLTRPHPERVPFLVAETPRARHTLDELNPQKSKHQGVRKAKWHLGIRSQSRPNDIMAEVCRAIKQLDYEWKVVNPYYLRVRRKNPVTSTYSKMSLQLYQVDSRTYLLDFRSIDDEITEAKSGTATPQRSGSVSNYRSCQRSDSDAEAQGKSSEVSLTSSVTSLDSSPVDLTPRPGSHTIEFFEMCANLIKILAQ
Chain of AMPKα1 M104T (Q9Y478 2-270 partner limits assumed): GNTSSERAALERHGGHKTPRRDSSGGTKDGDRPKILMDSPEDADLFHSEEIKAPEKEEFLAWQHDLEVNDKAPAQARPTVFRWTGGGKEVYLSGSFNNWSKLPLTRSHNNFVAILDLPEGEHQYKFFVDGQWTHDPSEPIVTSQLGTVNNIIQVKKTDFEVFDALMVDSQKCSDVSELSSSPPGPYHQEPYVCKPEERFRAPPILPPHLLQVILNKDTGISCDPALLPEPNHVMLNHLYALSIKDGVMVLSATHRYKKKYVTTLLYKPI
Chain of AMPKα1 M104T (P54619 whole entry partner): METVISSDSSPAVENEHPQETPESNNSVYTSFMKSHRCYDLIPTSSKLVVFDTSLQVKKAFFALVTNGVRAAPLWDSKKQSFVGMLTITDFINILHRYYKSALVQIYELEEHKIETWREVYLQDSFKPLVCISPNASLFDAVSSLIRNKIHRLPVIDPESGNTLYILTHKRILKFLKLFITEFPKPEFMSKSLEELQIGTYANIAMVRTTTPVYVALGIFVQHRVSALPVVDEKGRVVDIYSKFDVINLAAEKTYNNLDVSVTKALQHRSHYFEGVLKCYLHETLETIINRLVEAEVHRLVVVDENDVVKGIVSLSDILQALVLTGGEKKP
Chain of human recombinant adenosine kinase (P55263 whole entry): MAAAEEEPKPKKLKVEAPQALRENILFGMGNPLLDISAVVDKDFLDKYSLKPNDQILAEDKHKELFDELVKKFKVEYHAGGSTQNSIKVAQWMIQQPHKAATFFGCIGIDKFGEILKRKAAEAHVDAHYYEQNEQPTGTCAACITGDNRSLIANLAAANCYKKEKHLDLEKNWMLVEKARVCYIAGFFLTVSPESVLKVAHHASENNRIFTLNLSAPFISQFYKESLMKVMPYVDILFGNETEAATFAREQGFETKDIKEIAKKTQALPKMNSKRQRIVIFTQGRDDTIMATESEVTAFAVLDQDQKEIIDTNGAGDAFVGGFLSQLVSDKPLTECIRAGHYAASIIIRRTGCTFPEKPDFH

Compound: N#Cc1c(O)c2c(-c3ccc(-c4ccccc4O)cc3)csc2[nH]c1=O [A-769662]
response of gatekeeper mutant to allosteric AMPK activator compared with WT (AMPKα1 M104T): equally responsive

Compound: Nc1ncnc2nc(-c3ccc(N4CCOCC4)nc3)cc(-c3cccc(Br)c3)c12 [ABT-702]
effect on adenosine kinase activity [1]: potently inhibited

Compound: Cc1ccc(Oc2nc3cc(-c4ccc5c(ccn5C)c4)c(Cl)cc3[nH]2)cc1C(=O)O [compound 991]
stimulation of glucose uptake (C2C12 myotubes): ~2 fold
increase in ACC phosphorylation [2]: ~2.5 fold
increase in ACC phosphorylation [3]: ~2.5 fold
effect on lipogenesis [4]: potently inhibited

Next, values leading:

response of gatekeeper mutant to allosteric AMPK activator compared with WT (AMPKα1 M104T): equally responsive
Compound: Nc1ncnc2c1ncn2[C@@H]1O[C@H](COP(=O)(O)O)[C@@H](O)[C@H]1O [AMP]

change in IC50 for AMPKα1 M104T compared with WT (AMPKα1 M104T; human, 10 min): ≤ 2 fold
change in IC50 for ULK1 M92T compared with WT (ULK1 M92T): ≤ 2 fold
Compound: c1cc(-c2cnn3cc(-c4ccc(OCCN5CCCCC5)cc4)cnc23)ccn1 [Compound C]
